Only a selection was taken, and hits are over-represented in it overall.
UPR CHOP act = apoptotic UPR (CHOP) activation; CHO-CHOP luciferase reporter, luminescence; percent of tunicamycin response over DMSO baseline; activation, % at 10 µM; 330,000 tested, 0.34% active; AID 449763;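 active means at 10 µM dose, activation of 40% or more, normalized to positive control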;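 further: 100% = tunicamycin at 10 µg/mL and 0% = DMSO alone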
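System: CHO-CHOP luciferase reporter cell line; amount: 500 cells/well; buffer or medium: F12 medium containing 10% fetal bovine serum; incubation: 6 h compound exposure at 37 °C after overnight seeding; measured by: luciferase luminescence after 10 min with Steady-Glo reagent; evaluation: % reporter activation, DMSO baseline versus tunicamycin full activation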
TLR9-MyD88 block = TLR9-MyD88 interaction inhibition. AID 504734. Q9NR96+Q99836. 340,000 tested, 0.21% active. inhibition, % at 4.98 µM. CHO BLA complementation TLR9-MyD88, CCF4 FRET ratio;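 active means inhibition above the mean over all tested compounds plus 3 SD, cut at about 21% in these data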;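 further: 0% = DMSO only wells and 100% = clavulanate BLA inhibitor control wells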
TLR4-MyD88 BLA = inhibitors of human TLR4-MyD88 binding. inhibition, % at 8.4 µM. 200,000 tested, 0.18% active. O00206+Q99836. HeLa CL3-4 TLR4/MyD88 BLA complementation, FRET ratio; in the data active means inhibition above about 25%;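 further: 0% = vehicle and 100% = reference inhibitor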
Target sequence (O00206 whole entry, looked up): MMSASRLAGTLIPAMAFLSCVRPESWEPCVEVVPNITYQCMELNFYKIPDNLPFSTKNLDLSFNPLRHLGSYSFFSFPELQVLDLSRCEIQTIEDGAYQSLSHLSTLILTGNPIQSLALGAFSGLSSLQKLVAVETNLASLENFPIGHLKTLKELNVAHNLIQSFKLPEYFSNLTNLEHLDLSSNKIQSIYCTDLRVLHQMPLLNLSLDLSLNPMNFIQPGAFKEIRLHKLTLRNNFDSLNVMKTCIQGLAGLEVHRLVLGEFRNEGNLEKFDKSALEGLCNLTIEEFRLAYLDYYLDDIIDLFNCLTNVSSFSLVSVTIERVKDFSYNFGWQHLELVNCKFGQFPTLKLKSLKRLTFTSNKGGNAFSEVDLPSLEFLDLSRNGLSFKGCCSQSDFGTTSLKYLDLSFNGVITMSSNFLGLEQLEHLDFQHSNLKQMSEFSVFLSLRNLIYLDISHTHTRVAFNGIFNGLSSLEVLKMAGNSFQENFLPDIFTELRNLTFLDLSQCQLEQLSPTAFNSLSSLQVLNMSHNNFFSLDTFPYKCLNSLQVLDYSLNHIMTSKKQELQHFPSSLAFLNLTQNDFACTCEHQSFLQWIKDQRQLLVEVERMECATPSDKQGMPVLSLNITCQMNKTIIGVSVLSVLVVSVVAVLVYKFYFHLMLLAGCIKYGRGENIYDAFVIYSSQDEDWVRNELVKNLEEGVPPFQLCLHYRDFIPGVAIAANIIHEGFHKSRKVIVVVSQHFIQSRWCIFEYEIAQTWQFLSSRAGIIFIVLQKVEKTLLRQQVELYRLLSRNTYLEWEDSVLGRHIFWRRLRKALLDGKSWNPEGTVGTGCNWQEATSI
Target sequence (Q99836 whole entry, looked up): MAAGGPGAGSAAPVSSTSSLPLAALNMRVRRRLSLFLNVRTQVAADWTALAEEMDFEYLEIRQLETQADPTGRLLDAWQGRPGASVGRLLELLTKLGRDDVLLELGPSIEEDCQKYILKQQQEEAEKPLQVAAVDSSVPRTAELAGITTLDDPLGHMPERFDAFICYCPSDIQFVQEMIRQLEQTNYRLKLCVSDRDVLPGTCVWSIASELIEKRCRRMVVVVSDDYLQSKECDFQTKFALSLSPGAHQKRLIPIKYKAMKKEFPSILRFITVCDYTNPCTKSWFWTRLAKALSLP
UPR XBP1 act = adaptive UPR (XBP1) activation. CHO-XBP1 luciferase reporter, IRE1-XBP1 UPR activation, luminescence; percent of tunicamycin response, DMSO as zero. activation, % at 20 µM. 330,000 tested, 0.33% active. AID 463104;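 active means versus positive control, 20 µM dose yields 30% or more activation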;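 further: 100% = tunicamycin at 10 µg/mL and 0% = DMSO only wells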
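Assay system: IRE1-XBP1 luciferase reporter CHO line. Input: 1000 cells/well. Buffer or medium: F12 with 10% serum. Doses: 20 µM, 1% DMSO. Times: overnight seeding at 37 °C, 6 h compound treatment at 37 °C. Technique: Steady-Glo luciferase glow luminescence, 10 min after reagent addition.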
NOD2 RIPK2 PPI = inhibitors of human NOD2-RIPK2 interaction | AID 624267 | inhibition, % at 4.98 µM | O43353 | CHO BLA complementation NOD2-RIPK2, CCF4 ratio | 360,000 tested, 0.38% active; in the data active means inhibition above about 21%;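 further: 0% = vehicle only and 100% = reference blocker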
CHOP inhibitor = CHOP inhibition in unfolded protein response; AID 2732; CHO-K1 CHOP-promoter luciferase, tunicamycin-induced, 15-18 h; 220,000 tested, 3.8% active; inhibition, % at 10 µM;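 active means compounds that reduced the stress-induced luciferase reporter signal by more than about 70% of percent inhibition, limit read from the data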;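 further: 0% = tunicamycin plus vehicle and 100% = wells without tunicamycin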
CHOP UPR conf = apoptotic UPR (CHOP) activation, confirmed; CHO-CHOP cells, CHOP-luciferase reporter luminescence; percent of tunicamycin response, DMSO as zero; activation, % at 10 µM; shares compounds with UPR CHOP act; 1,000 tested, 64% active; in the data active means activation above about 33%;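 further: 0% = DMSO wells and 100% = tunicamycin 10 µg/mL wells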
XBP1 UPR conf = confirmation of adaptive unfolded protein response (XBP1) activators | shares compounds with UPR XBP1 act | CHO-XBP1 IRE1-XBP1 luciferase reporter, luminescence | activation, % at 20 µM | 1,000 tested, 63% active;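 active means reporter signal at least 30% of the positive control's activation in two or more of four replicate wells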;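 further: plate controls were DMSO negative control for no effect and tunicamycin 10 µg/mL positive control for full effect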
TLR9-MyD88 conf = TLR9-MyD88 interaction inhibition, confirmation; CHO TLR9/MyD88 BLA complementation, CCF4 FRET ratio; shares compounds with TLR9-MyD88 block; inhibition, % at 4.98 µM; 680 tested, 51% active;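 active means mean inhibition across three repeats above about 21% taken from the earlier screen, limit read from the data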;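 further: blue over green emission ratio reports constitutive TLR9 MyD88 association via BLA complementation; 0% = DMSO vehicle wells and 100% = clavulanate BLA inhibitor wells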
BLA counter-1 = non-selective beta-lactamase inhibitors in TLR9-MyD88 counter-screen; shares compounds with TLR9-MyD88 block; CHO-BLA cells, CCF4 FRET ratio, BLA reporter; 680 tested, 7% active; inhibition, % at 4.98 µM; AID 540251;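 active means mean inhibition above a 50% cutoff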;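 further: counterscreen of TLR9-MyD88 hits on CMV-driven BLA in CHO-K1 cells; 0% = DMSO alone and 100% = clavulanate blocking BLA; higher means less blue over green ratio so more BLA blockade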
TLR9 CHO tox = CHO cell toxicity counter-screen for TLR9-MyD88 inhibitors. shares compounds with TLR9-MyD88 block. TLR9-MyD88 CHO cells cytotoxicity, luminescence. inhibition, % at 4.98 µM. 680 tested, 39% active. AID 588336; in the data active means inhibition above about 11%
NOD2 RIPK2 conf = confirmation of human NOD2-RIPK2 interaction inhibitors. shares compounds with NOD2 RIPK2 PPI. CHO cells, NOD2-RIPK2 BLA complementation, CCF4 FRET. inhibition, % at 4.98 µM. 1,200 tested, 70% active. AID 624370;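 active means mean inhibition across replicates above a set limit taken from the earlier primary screen, cut at about 21% in these data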;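 further: 0% = DMSO-only wells and the high end = clavulanate BLA-blocked wells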
BLA counter-2 = hits BLA reporter in NOD2-RIPK2 inhibitor counterscreen; CHO BLA reporter, CCF4 FRET ratio; inhibition, % at 4.98 µM; shares compounds with NOD2 RIPK2 PPI; 1,200 tested, 57% active; AID 624371;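 active means mean inhibition above the low-control mean inhibition plus three low-control SD, cut at about 11% in these data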;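 further: 0% = DMSO only wells and 100% = clavulanate high control wells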
Starred values were filed as active, the others as inactive; x = no result shown.

SMILES | UPR CHOP act | TLR9-MyD88 block | TLR4-MyD88 BLA | UPR XBP1 act | NOD2 RIPK2 PPI | CHOP inhibitor | XBP1 UPR conf | others
Clc1ccc(NCc2cccnc2)c(Cl)c1 | 0 | -1 | x | -1 | -5 | x | x
CN1C(c2ccccc2)CC(=NO)CC1c1ccccc1 (centres undefined) | -1 | -1 | x | -3 | 2 | x | x
COc1ccc(N2C(=O)c3ccccc3NC2(C)C)cc1 | 2 | 14 | 1 | -5 | -9 | -37 | x
O=C(Cc1cccc2ccccc12)NCC(=O)Nc1ccccc1F | 3 | -7 | x | -4 | -10 | x | x
O=C(COc1ccccc1)Nc1cc(NC(=O)COc2ccccc2)cc(C(=O)O)c1 | 0 | -12 | x | -5 | 2 | x | x
CN(CCCn1cnc2c(OCc3ccccc3)ncnc21)Cc1ccco1 | x | 3 | x | x | 5 | x | x
COc1ccc(-n2nc(C#N)c(Cl)cc2=O)cc1 | 149* | x | 17 | -6 | 49* | 101* | x | CHOP UPR conf=73*;NOD2 RIPK2 conf=56*;BLA counter-2=8
CCc1ccc(NC(=O)COc2ccc(/C=C(/C#N)c3nc4ccccc4[nH]3)cc2OC)cc1 | 172* | 3 | -7 | 192* | -1 | 87* | -2 | CHOP UPR conf=1
CCc1nnc(NC(=O)c2nc(S(=O)(=O)Cc3ccc(C)cc3)ncc2Cl)s1 | 51* | 8 | x | -7 | 26* | x | x | CHOP UPR conf=38*;NOD2 RIPK2 conf=34*;BLA counter-2=22*
COc1ccc(C(=O)/C=C2/C(=O)Nc3ccccc32)c(OC)c1 | 109* | 5 | x | 5 | 31* | x | x | CHOP UPR conf=114*;NOD2 RIPK2 conf=30*;BLA counter-2=-1
Cc1ccc(N(CC(=O)NCc2ccco2)C(=O)CCC(=O)Nc2nccs2)cc1 | -1 | 2 | x | 0 | 0 | 11 | x
COc1ccccc1C(=O)NC(=S)NNC(=O)c1sc2ccccc2c1Cl | 48* | -1 | 9 | 38* | -8 | 89* | 53* | CHOP UPR conf=51*
NS(=O)(=O)c1ccc(N/N=C/c2cn(-c3ccccc3)nc2-c2ccccc2)c([N+](=O)[O-])c1 | 104* | 4 | 13 | 78* | -1 | 10 | 75* | CHOP UPR conf=0
O=C(COc1ccccc1)NC(=S)Nc1ccc2c3c(cccc13)CC2 | 2 | -4 | -2 | -2 | -6 | 5 | x
COc1ccc(Cl)cc1NC(=O)NC1CCCCC1 | 0 | -7 | -1 | -3 | -1 | 19 | x
Cc1ccc(-n2c(O)c(C=Nc3ccc4c(c3)OCO4)c3ccccc3c2=O)cc1C | 0 | -12 | -4 | 1 | 4 | 16 | x
CCc1ccc2nc(N(CCCN(C)C)C(=O)c3ccc(S(=O)(=O)N4CCc5ccccc5C4)cc3)sc2c1 | 41* | 15 | x | 59* | 22* | x | 59* | CHOP UPR conf=30;NOD2 RIPK2 conf=23*;BLA counter-2=5
Cc1nc(SCC(=O)c2ccc(F)c(F)c2)[nH]c(=O)c1Oc1ccc(F)cc1 | 0 | -1 | x | 3 | -3 | -10 | x
COc1ccc(OC)c(/C=C/C(=O)N2C(=O)c3cccc(N)c3C2=O)c1 | 53* | 22* | 17 | 2 | 21* | 90* | x | CHOP UPR conf=62*;TLR9-MyD88 conf=16;BLA counter-1=16;TLR9 CHO tox=19*;NOD2 RIPK2 conf=39*;BLA counter-2=38*
CCN(CC)c1ccc(/C=C2\SC(=O)N(C(C)C)C2=O)o1 | 112* | x | x | -4 | 56* | -69 | x | CHOP UPR conf=15;NOD2 RIPK2 conf=12;BLA counter-2=10*
CCOC(=O)c1c(NC(C)=O)sc2c1CCC(C=O)=C2Sc1ccccc1 | 294* | 22* | 20 | 64* | 35* | -14 | 12 | CHOP UPR conf=632*;TLR9-MyD88 conf=18;BLA counter-1=3;TLR9 CHO tox=37*;NOD2 RIPK2 conf=67*;BLA counter-2=20*
COc1ccc(/C=N/NC(=O)C(=O)/C=C2\NC3(CCCC3)Cc3ccccc32)cc1 | 5 | -1 | 2 | 3 | -1 | 10 | x
CCCCN(CCCC)C(=O)c1nsnc1-c1ccccc1O | 1 | 8 | -4 | -2 | 1 | 49 | x
O=C(O)c1nn(CC(=O)N2CCC(Cc3ccccc3)CC2)c(=O)c2ccccc12 | 1 | -1 | x | -4 | -11 | x | x
Cc1cccc(CS(=O)(=O)c2ncc(Cl)c(C(=O)Nc3nnc(C(C)C)s3)n2)c1 | 105* | 11 | x | -7 | 41* | x | x | CHOP UPR conf=25;NOD2 RIPK2 conf=35*;BLA counter-2=28*
SMILES | UPR CHOP act | TLR9-MyD88 block | TLR4-MyD88 BLA | UPR XBP1 act | NOD2 RIPK2 PPI | CHOP inhibitor | XBP1 UPR conf | others
CCN(CC)c1ccc2c(Cl)c(Br)c(=O)oc2c1 | 194* | 92* | 91* | 1 | 95* | 94* | x | CHOP UPR conf=18;TLR9-MyD88 conf=89*;BLA counter-1=91*;TLR9 CHO tox=52*;NOD2 RIPK2 conf=100*;BLA counter-2=96*
O=C(NN1CCCCC1)NN1CCCCC1 | x | x | x | x | -20 | x | x
Cc1cccc(C(=O)Nc2ccc(C(=O)/C=C/c3ccncc3)cc2)c1 | 49* | 9 | x | -9 | 56* | x | x | CHOP UPR conf=-9;NOD2 RIPK2 conf=76*;BLA counter-2=2
Cc1nn(C)c(NC(=O)c2ccccc2Cl)c1Br | 0 | -4 | x | 3 | -2 | x | x
Cc1ccc(CS(=O)(=O)c2ncc(Cl)c(C(=O)Nc3nnc(C(C)C)s3)n2)cc1 | 92* | 11 | x | -7 | 48* | x | x | CHOP UPR conf=38*;NOD2 RIPK2 conf=45*;BLA counter-2=31*
O=C(O)c1ccccc1Nc1cc(Cl)c2nonc2c1[N+](=O)[O-] | 1 | -15 | x | 0 | -11 | x | x
CCN(C[C@H]1N[C@@](CC)(C(=O)OC)[C@H]2C(=O)N(Cc3ccccc3)C(=O)[C@@H]12)C(=O)C1CCCCC1 | 1 | -1 | x | -3 | -7 | x | x
O=C1CC(c2ccccc2)CC(O)=C1C=Nc1ccccc1 (centres undefined) | 35 | x | 1 | 26 | 1 | 60 | x
CNC[C@@H](CC1CCCCC1)NC[C@H](CC(C)C)NCCc1cccc(C(F)(F)F)c1 | 83* | -5 | x | -5 | 21* | x | x | CHOP UPR conf=33*;NOD2 RIPK2 conf=28*;BLA counter-2=6

From PubChem BioAssay
